PMC11673187 (JACS Au, 2024)

Tests used:
[1] = tested on: Nbs bearing click handles (Nb6EPEG4DBCO and NbALFAbiotinN3); test: Assessment of click chemistry; conditions: Gly vs Ahx linker; azide vs alkyne pairing; S4A-C
Outline: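 Click cross-linking run at room temperature in TBS with 10 µM of each nanobody bearing a click handle (DBCO or azide), with or without equimolar dimeric template peptide. Quenched with 500 µM GGG-Lys(azide) peptide, then denatured in Laemmli buffer with 100 mM DTT at 95 °C. Products resolved on 15% polyacrylamide gels and stained. High-MW cross-linked band quantified by densitometry, normalized to a control quenched at T = 0.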

[2] = target: T1, PTHR1 (Homo sapiens, UniProt Q03431); test: PTHR1-mediated signaling via Gαs/cAMP; assay type: cell-based; conditions: DPahx 300 nM with various concentrations of Nb-PTH conjugates; Figure 3D, S8
T1 sequence (Q03431 27-593): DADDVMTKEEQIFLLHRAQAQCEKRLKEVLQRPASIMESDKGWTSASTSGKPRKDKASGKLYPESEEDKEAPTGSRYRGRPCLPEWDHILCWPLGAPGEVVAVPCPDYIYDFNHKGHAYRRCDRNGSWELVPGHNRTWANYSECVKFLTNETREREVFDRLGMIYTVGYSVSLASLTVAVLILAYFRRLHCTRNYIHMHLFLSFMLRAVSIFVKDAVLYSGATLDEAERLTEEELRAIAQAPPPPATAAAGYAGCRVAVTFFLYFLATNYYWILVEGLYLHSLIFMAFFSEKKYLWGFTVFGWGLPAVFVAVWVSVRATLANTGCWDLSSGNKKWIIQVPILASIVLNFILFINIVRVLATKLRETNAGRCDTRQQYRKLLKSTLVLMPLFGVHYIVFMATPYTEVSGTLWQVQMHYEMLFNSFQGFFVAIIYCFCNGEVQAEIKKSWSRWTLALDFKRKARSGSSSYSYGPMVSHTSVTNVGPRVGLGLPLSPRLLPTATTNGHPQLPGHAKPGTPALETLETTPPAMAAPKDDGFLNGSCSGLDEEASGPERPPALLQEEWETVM
Outline: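 HEK293 cells stably expressing PTHR1 and a cAMP luminescence reporter, grown in DMEM with 10% FBS and Pen-Strep, mycoplasma-free. Varying concentrations of the complementary azide and DBCO nanobody–PTH fragment conjugates added with or without 300 nM dimeric peptide. Luminescence normalized to the maximum for the conjugate pair alone; technical replicates in a representative experiment.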

[3] = target: T1, PTHR1; conditions: fragments of PTH1–34; cited from earlier work
[4] = metal-free, absence of proximity enforcing conditions; cited from earlier work

## CQADQEAKELARQISGSRLEEELRRRLTE [DPgly]
[1]
  cross-linking kinetics: no major differences observed

## CQADQEAKELARQISZSRLEEELRRRLTE [DPahx]
[1]
  cross-linking kinetics: no major differences observed
[2]
  DP-potentiated activation of PTHR1: DP-potentiated activation of PTHR1

## PTH12–34: fragment of PTHR1 agonist peptide PTH1–34 (GKHLNSMERVEWLRKKLQDVHNF; Parathyroid hormone; UniProt P01270 43-65, looked up, fragment)
[3]
  activity of PTHR1 agonist fragments: weakly active or inactive

## dibenzylcyclooctyne [DBCO]
[4]
  DBCO-azide cycloaddition rate: ~1 M^–1S^1–
